Assay results from ChEMBL document CHEMBL4339251, “Prenylated Bibenzyls from the Chinese Liverwort Radula constricta and Their Mitochondria-Derived Paraptotic Cytotoxic Activities” (J Nat Prod, 2019).
The source made the active and inactive calls. The calls are words filed in the database; no cut-off is given here.

Tests used:
A549 [1] = assay: Induction of apoptosis in human A549 cells assessed as necrotic cells at 20 uM by annexinV-FITC and propidium iodide staining based flow cytometric analysis (reference value: 1.44%); type: functional
A549 [2] = assay: Induction of mitochondria-derived paraptosis in human A549 cells assessed as induction of HMGB1 translocation from nucleus to cytoplasm at 10 uM incubated for 24 hrs by immunofluorescence staining; type: functional, cell-based
In short: (§1)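 HMGB1 immunofluorescence. Cells were treated at 10 μM for 24 h, fixed in 4% paraformaldehyde for 30 min, permeabilised with 0.3% Triton X-100 for 15 min and blocked with 5% BSA for 30 min. Anti-HMGB1 was applied at 4 °C overnight and the secondary antibody at 37 °C for 1 h. Nuclei were counterstained with DAPI and cells imaged by confocal microscopy.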

A549 [3] = assay: Cytotoxicity in human A549 cells assessed as reduction in cell viability incubated for 48 hrs by MTT assay; type: functional, cell-based; settings: A549, 48 h
In short: (§2)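 MTT viability. U251 and NCI-H1299 were grown in DMEM, the other lines in RPMI 1640, each with 10% FBS, penicillin and streptomycin, at 37 °C in 5% CO2. Cells were seeded in 96-well plates overnight and exposed to a range of concentrations. MTT (5 mg/mL) was added for 4 h, formazan was dissolved in DMSO and absorbance read at 570 nm. Three independent experiments.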

NCI-H1299 [4] = assay: Induction of cytoplasmic vacuolization in human NCI-H1299 cells at 10 uM treated for 3 hrs after pre-treatment with pan-caspase inhibitor Z-VAD-FMK for 1 hr by optical microscopy; type: functional, cell-based
In short: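 Caspase-inhibitor morphology. Cells were treated with DMSO, 20 μM Z-VAD-FMK, 10 μM compound, or the combinations for 3 h, then imaged by optical microscopy.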

A549 [5] = assay: Induction of apoptosis in human A549 cells assessed as late apoptotic cells at 20 uM by annexinV-FITC and propidium iodide staining based flow cytometric analysis (reference value: 3.14%); type: functional
NCI-H1299 [6] = assay: Cytotoxicity in human NCI-H1299 cells assessed as reduction in cell viability at 5 uM incubated for 24 hrs in presence of pan-caspase inhibitor Z-VAD-FMK by MTT assay; type: functional, cell-based
NCI-H1299 [7] = assay: Induction of mitochondria-derived paraptosis in human NCI-H1299 cells assessed as induction of HMGB1 translocation from nucleus to cytoplasm at 10 uM incubated for 24 hrs by immunofluorescence staining; type: functional, cell-based; in short: as §1
SW-620 = assay: Cytotoxicity in human SW620 cells assessed as reduction in cell viability incubated for 48 hrs by MTT assay; type: functional, cell-based; settings: SW-620, 48 h; in short: as §2
NCI-H1299 [8] = assay: Induction of apoptosis in human NCI-H1299 cells assessed as early apoptotic cells at 20 uM by annexinV-FITC and propidium iodide staining based flow cytometric analysis (reference value: 1.26%); type: functional
A549 [9] = assay: Induction of apoptosis in human A549 cells assessed as late apoptotic cells at 10 uM by annexinV-FITC and propidium iodide staining based flow cytometric analysis (reference value: 3.14%); type: functional
NCI-H1299 [10] = assay: Induction of cytoplasmic vacuolization in human NCI-H1299 cells at 10 uM measured within 3 hrs by optical microscopy; type: functional, cell-based
In short: (§3)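 Morphology. A549 or NCI-H1299 cells were treated at 10 μM and vacuole formation was followed by optical microscopy at the indicated times.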

A549 [11] = assay: Induction of cytoplasmic vacuolization in human A549 cells at 10 uM measured within 3 hrs by optical microscopy; type: functional, cell-based; in short: as §3
HT-29 = assay: Cytotoxicity in human HT-29 cells assessed as reduction in cell viability incubated for 48 hrs by MTT assay; type: functional, cell-based; settings: HT-29, 48 h; in short: as §2
NCI-H1299 [12] = assay: Induction of apoptosis in human NCI-H1299 cells assessed as induction of PARP cleavage at 2.5 to 10 uM incubated for 24 hrs by Western blot analysis; type: functional, cell-based
In short: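 Western blot. Cells were cultured overnight in six-well plates, then exposed to various concentrations for 24 h before immunoblotting.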

COC(=O)c1c(CCc2ccccc2)cc(O)c(CC=C(C)C)c1O
Activity (A549 [1]): 1.73% | Activity (A549 [2]): Active | IC50 (A549 [3]): 6 µM | Activity (NCI-H1299 [4]): Active | Activity (A549 [5]): 4.14% | Activity (NCI-H1299 [6]): Active | Activity (NCI-H1299 [7]): Active | IC50 (SW-620): 6.3 µM | Activity (NCI-H1299 [8]): 1.11% | Activity (A549 [9]): 3.39% | Activity (NCI-H1299 [10]): Active | Activity (A549 [11]): Active | IC50 (HT-29): 5 µM | Activity (NCI-H1299 [12]): inactive
